Laboratory results as given in paper PMC9516706 (JACS Au, 2022).
Values belong to the molecule of their own block, whether it stands above or below them.

Key:
[1] = test system: HeLa, A431, MCF-7, HepG2, MvE and HEK293 cells; test: Cytotoxicity assay; format: cell-based, human; settings: up to 0.1 wt %; four different cell lines
Method in brief: (§1)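 Cells were seeded in 96-well plates and grown for 24 h. Medium was then replaced with medium containing the peptide amphiphile, and cells were incubated a further 20 h. Viability was read with WST-8 reagent. Lines were HeLa, A431, MCF-7 and HepG2 cancer cells, plus MvE and HEK293 normal cells.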

[2] = TEM observation of self-assembly; format: physicochemical; settings: 1.0 wt % in PBS(+), stained with 2.0 wt % phosphotungstic acid, 200 kV
Method in brief: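 A carbon-supported TEM grid was dipped in a 1.0 wt % peptide amphiphile solution in PBS(+) containing Ca²⁺ and Mg²⁺. The grid was dried, negatively stained with 2.0 wt % phosphotungstic acid, and imaged at 200 kV accelerating voltage.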

[3] = test system: HeLa cells; test: Apoptosis and necrosis detection; format: cell-based, human; settings: C16-E4Y 0.08 wt %, 1 h, counting at least 1000 cells in CLSM images
Method in brief: (§2)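 Cells were grown on a dish for 24 h, then given medium containing test compound at 0.08 wt % for 1 h. Cells were stained with annexin V-FITC and propidium iodide using an apoptotic/necrotic/healthy cell detection kit. Staining was imaged by CLSM, with PI fluorescence marking membrane-damaged cells.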

[4] = Gel formation of C16-E4Y phosphorylated by tyrosine kinase; format: physicochemical; settings: C16-E4Y 1 wt%, ATP 15 mM, c-Src kinase 6 µg/mL, 1× kinase buffer, 37 °C, 7 days
[5] = test system: A431 tumor; test: Antitumor activity in vivo, A431-xenografted nude mice; settings: same regimen, against PBS control group, n = 6
Method in brief: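 Nude mice with A431 cells injected subcutaneously into the flank. PBS (30 μL) with 1.5 wt % test compound was injected directly into the tumour three times a week for 3 weeks, against a PBS control. Bodyweight was followed during dosing, and tumour volume was taken as longer diameter × shorter diameter² × 0.5. Mice were sacrificed 4 weeks after inoculation; n = 6.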

[6] = test system: A431 cells; test: Fluorescence recovery after photobleaching; format: cell-based, human; settings: 0.08 wt% C16-E4Y for 1 h, without C16-E4Y recovery within 1 s
[7] = test system: A431 cells; test: Cytotoxicity assay; format: cell-based, human; settings: for Selective cytotoxicity to A431 cells: five different cell lines compared, cell viability assay
Method in brief: as §1

[8] = test system: HepG2 cells; test: Detection of a peptide amphiphile phosphorylated in cells; format: cell-based, human; settings: HepG2 cells cultured with 0.05 wt % C16-E4Y; medium and cell lysate
[9] = test system: A431 cells; test: Localization of peptide amphiphiles in cells; format: cell-based, human; settings: C16-E4Y 0.05 wt % with NBD-C8-E4Y 0.001 wt %, 24 h, ER-tracker and MitoRed, CLSM
[10] = test system: A431 cells; test: Apoptosis and necrosis detection; format: cell-based, human; settings: C16-E4Y 0.08 wt %, 1 h, counting at least 1000 cells in CLSM images
Method in brief: as §2

[11] = test system: A431 cells; test: Tyrosine kinase inhibitor assay; format: cell-based, human

Self-assembly morphology by TEM [2]: formed only a few isolated short fibers
Molecule: N-lauroyl-Glu-Glu-Glu-Glu-Tyr [C12-E4Y]
Cytotoxicity toward all cell lines tested [1]: did not show cytotoxicity

Molecule: N-palmitoyl-Glu-Glu-Glu-Glu-Tyr [C16-E4Y]
Cells in early apoptosis [3]: 0.4%
Gelation after incubation with a tyrosine kinase and ATP [4]: partially gelated
Bodyweight of treated mice [5]: comparable to those of the control group
Fluorescence recovery of ER-tracker after photobleaching [6]: recovered relatively slowly
Self-assembly morphology by TEM [2]: nanosized strings several hundred nanometers in length
Cytotoxicity toward A431 cells compared with the other cell lines ([7]; 0.05 wt %, 20 h incubation, WST-8, five replicates): remarkably higher cytotoxicity
Dose dependence of cytotoxicity ([7]; A431 cells, Figure 3b): dose-dependent
Intracellular phosphorylation (C16-E4pY by MALDI-TOF/MS) [8]: not detected
Intracellular localization [9]: accumulated on ER selectively
Cells in early apoptosis [10]: 15.4%

Molecule: N-palmitoyl-Glu-Glu-Glu-Glu [C16-E4]
Selective cytotoxicity to A431 cells [7]: did not exhibit selective cytotoxicity

Molecule: N-palmitoyl-Glu-Glu-Glu-Glu-Ser [C16-E4S]
Selective cytotoxicity to A431 cells [7]: did not exhibit selective cytotoxicity

Molecule: N-palmitoyl-Glu-Glu-Glu-Glu-Phe [C16-E4F]
Selective cytotoxicity to A431 cells [7]: did not exhibit selective cytotoxicity

Self-assembly morphology by TEM [2]: did not form any self-assembly body
Molecule: N-capryloyl-Glu-Glu-Glu-Glu-Tyr [C8-E4Y]
Cytotoxicity toward all cell lines tested [1]: did not show cytotoxicity

Molecule: C#Cc1cccc(Nc2ncnc3cc(OCCOC)c(OCCOC)cc23)c1 [erlotinib]
Effect of EGFR inhibitor on the cytotoxicity of C16-E4Y [11]: alleviated the cytotoxicity
